From ChEMBL document CHEMBL1129349, “Antiretroviral agents as inhibitors of both human immunodeficiency virus type 1 integrase and protease” (J Med Chem, 1996)

How the values were obtained:
[1] = molecular target: T1, Human immunodeficiency virus type 1 integrase (Human immunodeficiency virus 1, UniProt Q7ZJM1); assay: (§1) Inhibitory activity against HIV-1 integrase
How it was run: (§2)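 Purified recombinant wild-type HIV-1 integrase, 200 nM final, preincubated with inhibitor for 30 min at 30 °C. Buffer: 25 mM MOPS pH 7.2, 7.5 mM MnCl2, 50 mM NaCl, 10% DMSO, 10% glycerol, BSA, DTT, 2-mercaptoethanol. Then 20 nM 5'-32P-labeled 21mer U5 duplex added for 60 min. Products run on denaturing 20% polyacrylamide gel and quantified by phosphorimager.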

[2] = molecular target: T1, Human immunodeficiency virus type 1 integrase; assay: as §1; how it was run: as §2; remark: listed apart in the source
[3] = molecular target: T2, Human immunodeficiency virus type 1 protease (Human immunodeficiency virus 1, UniProt Q72874); assay: Inhibitory activity against HIV-1 protease
[4] = molecular target: T3, DNA topoisomerase 1 (Homo sapiens, UniProt P11387); assay: Inhibitory activity against topoisomerase I.
T3 sequence (P11387 whole entry): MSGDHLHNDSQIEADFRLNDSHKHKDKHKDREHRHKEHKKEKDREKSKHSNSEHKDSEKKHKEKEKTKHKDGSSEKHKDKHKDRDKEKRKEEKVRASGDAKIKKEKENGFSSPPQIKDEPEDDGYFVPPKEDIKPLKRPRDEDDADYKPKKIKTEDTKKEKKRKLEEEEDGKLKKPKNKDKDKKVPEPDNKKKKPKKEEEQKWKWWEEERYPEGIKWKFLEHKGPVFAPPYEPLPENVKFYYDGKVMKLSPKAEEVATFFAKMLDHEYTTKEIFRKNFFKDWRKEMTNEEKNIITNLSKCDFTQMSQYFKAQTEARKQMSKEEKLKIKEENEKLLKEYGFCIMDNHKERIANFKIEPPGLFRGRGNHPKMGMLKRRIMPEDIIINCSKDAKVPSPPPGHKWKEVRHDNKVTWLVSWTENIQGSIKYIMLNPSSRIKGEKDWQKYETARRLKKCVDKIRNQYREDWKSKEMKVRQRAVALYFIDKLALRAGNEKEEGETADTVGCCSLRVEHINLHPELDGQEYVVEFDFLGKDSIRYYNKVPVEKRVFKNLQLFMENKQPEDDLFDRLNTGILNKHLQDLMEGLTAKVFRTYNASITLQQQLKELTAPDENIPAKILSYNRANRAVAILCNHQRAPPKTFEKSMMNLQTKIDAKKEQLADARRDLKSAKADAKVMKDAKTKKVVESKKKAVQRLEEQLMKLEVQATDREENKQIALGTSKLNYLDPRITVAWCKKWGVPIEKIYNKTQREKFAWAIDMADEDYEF
How it was run: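 Eukaryotic topoisomerase I on a duplex oligonucleotide with a single strong cleavage site, 3'-end labeled with α-[32P]cordycepin. Scored both for induction of cleavable complexes and for blocking camptothecin-induced complexes. Stopped with 0.5% SDS, proteinase K 60 min at 50 °C, denaturing 16% PAGE.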

[5] = molecular target: T2, Human immunodeficiency virus type 1 protease; assay: Inhibitory activity against HIV-1 Protease.
[6] = system: CCRF-CEM; assay: Inhibitory activity against HIV-1 infected CEM cells; inactive; format: functional, cell-based, Homo sapiens

T1 sequence (Q7ZJM1 whole entry): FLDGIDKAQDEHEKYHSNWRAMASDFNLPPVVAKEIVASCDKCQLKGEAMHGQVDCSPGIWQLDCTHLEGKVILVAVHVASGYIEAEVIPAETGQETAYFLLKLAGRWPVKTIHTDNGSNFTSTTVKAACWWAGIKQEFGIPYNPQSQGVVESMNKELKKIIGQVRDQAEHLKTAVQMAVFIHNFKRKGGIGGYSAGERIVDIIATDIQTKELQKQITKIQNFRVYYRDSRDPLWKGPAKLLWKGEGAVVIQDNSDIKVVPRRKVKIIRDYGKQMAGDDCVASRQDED

| SMILES | IC50 [1] | IC50 [2] | IC50 [3] | IC50 [4] | IC50 [5] | IC50 [6] |
| --- | --- | --- | --- | --- | --- | --- |
| O=c1oc2ccccc2c(O)c1-c1ccccc1 | > 100 µM | > 100 µM | 32 µM | – | – | – |
| CCCCCCc1cc2c(cc1O)OC(=O)C(C(c1ccccc1)c1c(O)oc3cc(O)c(CCCCCC)cc3c1=O)C2O (stereo unspecified) | 12 µM | 10.5 µM | 0.32 µM | – | – | – |
| O=C1C(O)=C(C(C2=C(O)C(=O)c3ccccc3C2=O)c2ccc(C(C3=C(O)C(=O)c4ccccc4C3=O)C3=C(O)C(=O)c4ccccc4C3=O)cc2)C(=O)c2ccccc21 | 2.7 µM | 7.5 µM | – | 60 µM | 0.75 µM | Not Active |
| O=C(NC1=C(Cl)C(=O)c2ccccc2C1=O)C(=O)c1c(O)c2ccccc2oc1=O | > 100 µM | > 100 µM | > 100 µM | – | – | – |
| O=C1C(=O)c2ccccc2C(O)=C1Cc1ccc(Cl)cc1 | 56 µM | 92 µM | 3 µM | – | – | – |
| O=C1C(O)=C(C(C#Cc2ccccc2)C2=C(O)C(=O)c3ccccc3C2=O)C(=O)c2ccccc21 | 72 µM | > 100 µM | – | – | – | – |
| COc1cc(C(C2=C(O)C(=O)c3ccccc3C2=O)C2=C(O)C(=O)c3ccccc3C2=O)cc(Br)c1O | 20 µM | 32 µM | – | – | – | – |
| CN(C)c1ccc(C(C2=C(O)C(=O)c3ccccc3C2=O)C2=C(O)C(=O)c3ccccc3C2=O)cc1 | > 100 µM | > 100 µM | – | – | – | – |
| O=C1C(=O)c2ccccc2C(O)=C1CCCC1CCC2CCCCC2C1 (stereo unspecified) | > 100 µM | > 100 µM | 8.5 µM | – | – | – |
| CCCCCCC/N=C1/C(=O)c2ccccc2C(O)=C1O | > 100 µM | > 100 µM | 33 µM | – | – | – |
| O=C1C(O)=C(C(C2=C(O)C(=O)c3ccccc3C2=O)c2ccccc2)C(=O)c2ccccc21 | 48 µM | 68 µM | – | – | – | – |
| O=C1C(=O)c2ccccc2C(O)=C1CSc1ccc(Cl)cc1 | > 100 µM | > 100 µM | 50 µM | – | – | – |
| CCOC(=O)C(C1=C(O)C(=O)c2ccccc2C1=O)C1=C(O)C(=O)c2ccccc2C1=O | 60 µM | 92 µM | – | – | – | – |
| O=C1C(=O)c2ccccc2C(O)=C1Sc1ccccc1 | > 100 µM | > 100 µM | > 100 µM | – | – | – |
| O=C(SCc1c(O)c2ccccc2oc1=O)c1ccccc1 | > 100 µM | > 100 µM | > 100 µM | – | – | – |
| COc1cc(C(C2=C(O)C(=O)c3ccccc3C2=O)C2=C(O)C(=O)c3ccccc3C2=O)cc(OC)c1OC | > 100 µM | > 100 µM | – | – | – | – |
| O=C(c1ccc(Cl)cc1)c1c(O)c2ccccc2oc1=O | > 100 µM | > 100 µM | > 100 µM | – | – | – |
| CCOC(=O)C(c1c(O)c2ccccc2oc1=O)c1c(O)c2ccccc2oc1=O [ETHYL BISCOUMACETATE] | > 100 µM | > 100 µM | > 100 µM | – | – | – |
| O=C1C=C(O)C(=O)c2ccccc21 [LAWSONE] | – | – | > 100 µM | – | – | – |
